Measurements: PMC3102533 (ChemMedChem, 2009)

Molecular target: T1, recombinant Lyp (Homo sapiens, UniProt Q9Y2R2)
T1 sequence (Q9Y2R2 2-309): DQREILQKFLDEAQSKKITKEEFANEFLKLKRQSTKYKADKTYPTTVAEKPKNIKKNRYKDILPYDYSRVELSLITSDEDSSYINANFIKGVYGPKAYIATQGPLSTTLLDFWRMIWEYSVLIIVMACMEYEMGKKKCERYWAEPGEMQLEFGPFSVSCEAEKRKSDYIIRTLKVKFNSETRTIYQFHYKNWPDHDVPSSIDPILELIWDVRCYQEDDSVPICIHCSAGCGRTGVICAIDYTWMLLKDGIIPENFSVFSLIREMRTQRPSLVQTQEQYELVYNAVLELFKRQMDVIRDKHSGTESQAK
Test: Lyp enzymatic assay, IC50 measurements
Assay type: biochemical
Settings: compared with compound 7 (analogue lacks the nitro group)
Summary of the method: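 GST-fused Lyp catalytic domain (residues 2–309) was expressed in E. coli BL21 DE3 and purified by glutathione affinity and Superdex S-200. DiFMUP hydrolysis was measured at 48 μM substrate (Km) and 30°C in 20 mM Bis-Tris pH 6.0 (ionic strength 20 mM, NaCl) with 1 mM DTT, 1% PEG 8000 and 5% DMSO. Initial rates were read at ex 360/em 460 nm and corrected with a no-enzyme control. IC50 came from fitting relative activity against inhibitor concentration.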

fold less inhibitory activity against Lyp: 157 fold
Structure (SMILES): O=C(Nc1ccc(I)cc1C(=O)O)c1ccccc1 [2-benzamido-5-iodobenzoic acid]
